From ChEMBL document CHEMBL3045285, “Synthesis and insecticidal activities of novel anthranilic diamides containing modified N-pyridylpyrazoles” (2010)
Converted amounts (≈) assume the structure as drawn.

How the values were obtained:
Format in all cases: functional
Mythimna separata [1] = experiment: Insecticidal activity against fourth-instar larval stage of Mythimna separata (Oriental armyworm) in compound pretreated Zea mays L. Tangyu 10 leaves assessed as mortality at 5 mg/l at 25 +/-1 degC after 2 days
Method in brief: (§1)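 Greenhouse-reared fourth-instar oriental armyworm larvae. Corn (Tangyu 10) leaves laid on moist filter paper in Petri dishes, sprayed with test solution (200 mg/L solution diluted in distilled water), then air-dried. Ten larvae per dish. Held at 25 ± 1 °C; mortality scored dead/alive 2 days post-treatment. Triplicate treatments, Abbott-corrected, 0–100 scale.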

Mythimna separata [2] = experiment: Insecticidal activity against fourth-instar larval stage of Mythimna separata (Oriental armyworm) in compound pretreated Zea mays L. Tangyu 10 leaves assessed as mortality at 20 mg/l at 25 +/-1 degC after 2 days; method in brief: as §1
Mythimna separata [3] = experiment: Insecticidal activity against fourth-instar larval stage of Mythimna separata (Oriental armyworm) in compound pretreated Zea mays L. Tangyu 10 leaves assessed as mortality at 50 mg/l at 25 +/-1 degC after 2 days; method in brief: as §1
Plutella xylostella [4] = experiment: Insecticidal activity against second-instar larval stage of Plutella xylostella (diamondback moth) in cabbage leaves assessed as mortality at 1 mg/l at 25 +/-1 degC treated for 3 secs before larva infestation measured after 2 days by leaf-dip method; details: 48 h
Method in brief: (§2)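 Greenhouse-reared diamondback moth larvae tested by leaf-dip method at 25 ± 1 °C. Test solution made at 200 mg/L, then diluted with distilled water to working concentrations. Mortality scored dead/alive, corrected with Abbott's formula and expressed on a 0–100 scale.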

Plutella xylostella [5] = experiment: Insecticidal activity against second-instar larval stage of Plutella xylostella (diamondback moth) in cabbage leaves assessed as mortality at 5 mg/l at 25 +/-1 degC treated for 3 secs before larva infestation measured after 2 days by leaf-dip method; details: 48 h; method in brief: as §2
Plutella xylostella [6] = experiment: Insecticidal activity against second-instar larval stage of Plutella xylostella (diamondback moth) in cabbage leaves assessed as mortality at 20 mg/l at 25 +/-1 degC treated for 3 secs before larva infestation measured after 2 days by leaf-dip method; details: 48 h; method in brief: as §2
Mythimna separata [7] = experiment: Insecticidal activity against fourth-instar larval stage of Mythimna separata (Oriental armyworm) in compound pretreated Zea mays L. Tangyu 10 leaves assessed as mortality at 10 mg/l at 25 +/-1 degC after 2 days; method in brief: as §1
Plutella xylostella [8] = experiment: Insecticidal activity against second-instar larval stage of Plutella xylostella (diamondback moth) in cabbage leaves assessed as mortality at 0.125 mg/l at 25 +/-1 degC treated for 3 secs before larva infestation measured after 2 days by leaf-dip method; details: 48 h; method in brief: as §2
Plutella xylostella [9] = experiment: Insecticidal activity against second-instar larval stage of Plutella xylostella (diamondback moth) in cabbage leaves assessed as mortality at 2.5 mg/l at 25 +/-1 degC treated for 3 secs before larva infestation measured after 2 days by leaf-dip method; details: 48 h; method in brief: as §2
Mythimna separata [10] = experiment: Insecticidal activity against fourth-instar larval stage of Mythimna separata (Oriental armyworm) in compound pretreated Zea mays L. Tangyu 10 leaves assessed as mortality at 200 mg/l at 25 +/-1 degC after 2 days; method in brief: as §1
Plutella xylostella [11] = experiment: Insecticidal activity against second-instar larval stage of Plutella xylostella (diamondback moth) in cabbage leaves assessed as mortality at 0.25 mg/l at 25 +/-1 degC treated for 3 secs before larva infestation measured after 2 days by leaf-dip method; details: 48 h; method in brief: as §2
Mythimna separata [12] = experiment: Insecticidal activity against fourth-instar larval stage of Mythimna separata (Oriental armyworm) in compound pretreated Zea mays L. Tangyu 10 leaves assessed as mortality at 100 mg/l at 25 +/-1 degC after 2 days; method in brief: as §1
Plutella xylostella [13] = experiment: Insecticidal activity against second-instar larval stage of Plutella xylostella (diamondback moth) in cabbage leaves assessed as mortality at 0.5 mg/l at 25 +/-1 degC treated for 3 secs before larva infestation measured after 2 days by leaf-dip method; details: 48 h; method in brief: as §2
Plutella xylostella [14] = experiment: Insecticidal activity against second-instar larval stage of Plutella xylostella (diamondback moth) in cabbage leaves assessed as mortality at 10 mg/l at 25 +/-1 degC treated for 3 secs before larva infestation measured after 2 days by leaf-dip method; details: 48 h; method in brief: as §2
Mythimna separata [15] = experiment: Insecticidal activity against fourth-instar larval stage of Mythimna separata (Oriental armyworm) in compound pretreated Zea mays L. Tangyu 10 leaves assessed as mortality at 2.5 mg/l at 25 +/-1 degC after 2 days; method in brief: as §1
Plutella xylostella [16] = experiment: Insecticidal activity against second-instar larval stage of Plutella xylostella (diamondback moth) in cabbage leaves assessed as mortality at 25 +/-1 degC treated for 3 secs before larva infestation measured after 2 days by leaf-dip method; details: 48 h; method in brief: as §2

Row | SMILES | mortality at 5 µg/mL (Mythimna separata [1]) [%] | mortality at 20 µg/mL (Mythimna separata [2]) [%] | mortality at 50 µg/mL (Mythimna separata [3]) [%] | mortality at 1 µg/mL (Plutella xylostella [4]) [%] | mortality at 5 µg/mL (Plutella xylostella [5]) [%] | mortality at 20 µg/mL (Plutella xylostella [6]) [%] | mortality at 10 µg/mL (Mythimna separata [7]) [%] | mortality at 0.125 µg/mL (Plutella xylostella [8]) [%] | mortality at 2.5 µg/mL (Plutella xylostella [9]) [%] | mortality at 200 µg/mL (Mythimna separata [10]) [%] | mortality at 0.25 µg/mL (Plutella xylostella [11]) [%] | mortality at 100 µg/mL (Mythimna separata [12]) [%] | mortality at 0.5 µg/mL (Plutella xylostella [13]) [%] | mortality at 10 µg/mL (Plutella xylostella [14]) [%] | mortality at 2.5 µg/mL (Mythimna separata [15]) [%] | LC50 (Plutella xylostella [16]) [µg/mL]
1 | CC(=O)OCc1cc(C(=O)Nc2c(C)cc(Cl)cc2C(=O)NC(C)(C)C)n(-c2ncccc2Cl)n1 | 20 | 100 | 100 | 70 | 100 | 100 | 100 | 0 | 95 | 100 | 25 | 100 | 50 | 100 | – | –
2 | CNC(=O)c1cc(C(=O)Nc2c(C)cc(Cl)cc2C(=O)NC(C)(C)C)n(-c2ncccc2Cl)n1 | 40 | 100 | 100 | 100 | 100 | 100 | 100 | 0 | 100 | 100 | 30 | 100 | 85 | 100 | – | –
3 | CNC(=O)c1cc(Cl)cc(C)c1NC(=O)c1cc(CN=[N+]=[N-])nn1-c1ncccc1Cl | 100 | 100 | 100 | 100 | 100 | 100 | 100 | 45 | 100 | 100 | 75 | 100 | 100 | 100 | 40 | –
4 | CNC(=O)c1cc(Cl)cc(C)c1NC(=O)c1cc(Br)nn1-c1ncccc1Cl [CHLORANTRANILIPROLE] | 100 | 100 | 100 | 100 | 100 | 100 | 100 | 100 | 100 | 100 | 100 | 100 | 100 | 100 | 100 | 3.8 (≈ 7.87 µM)
5 | CNC(=O)c1cc(Cl)cc(C)c1NC(=O)c1cc(CNC(=O)C(F)(F)F)nn1-c1ncccc1Cl | 40 | 100 | 100 | 80 | 100 | 100 | 100 | – | 100 | 100 | 0 | 100 | 40 | 100 | – | –
6 | CC(=O)OCc1cc(C(=O)Nc2c(C)cc(Cl)cc2C(=O)NC2CC2)n(-c2ncccc2Cl)n1 | – | 100 | 100 | 60 | 100 | 100 | 0 | – | 90 | 100 | 0 | 100 | 40 | 100 | – | –
